Assay results from ChEMBL document CHEMBL1275604, “Identification of TEM-135 beta-lactamase in penicillinase-producing Neisseria gonorrhoeae strains in Japan” (2010).
≈ marks a conversion by molar mass, not a printed value.

Each compound was assayed on Neisseria gonorrhoeae (assay: Antimicrobial activity against […] Neisseria gonorrhoeae NGON 08-044 expressing beta-lactamase TEM-1, MLST type ST-7823 and MAST type ST-1288 by agar dilution method).
Format: functional
Procedure, shortened: (§1)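 Clinical PPNG isolates from one Tokyo hospital, collected 2000–2008 and flagged as penicillinase producers by nitrocefin test. MICs of penicillin, cefixime and ceftriaxone were determined by agar dilution per an earlier method. Isolates were typed by MLST and MAST. The bla gene was PCR-amplified (annealing at 60°C, 30 cycles) and sequenced to assign the TEM allele.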

Row | Structure (SMILES) | MIC
1 | C=CC1=C(C(=O)O)N2C(=O)[C@@H](NC(=O)/C(=N\OCC(=O)O)c3csc(N)n3)[C@H]2SC1 [CEFIXIME] | 0.064 µg/mL (≈ 0.141 µM)
2 | CO/N=C(\C(=O)N[C@@H]1C(=O)N2C(C(=O)O)=C(CSc3nc(=O)c(O)nn3C)CS[C@H]12)c1csc(N)n1 [CEFTRIAXONE] | 0.064 µg/mL (≈ 0.115 µM)
3 | CC1(C)S[C@@H]2[C@H](NC(=O)Cc3ccccc3)C(=O)N2[C@H]1C(=O)O [PENICILLIN G] | > 64 µg/mL

What follows are compounds tested on Neisseria gonorrhoeae (assay: Antimicrobial activity against […] Neisseria gonorrhoeae NGON 08-003 expressing beta-lactamase TEM-135, MLST type ST-7823 and MAST type ST-4013 by agar dilution method).
Format: functional
Procedure, shortened: as §1

Row | Structure (SMILES) | MIC
4 | C=CC1=C(C(=O)O)N2C(=O)[C@@H](NC(=O)/C(=N\OCC(=O)O)c3csc(N)n3)[C@H]2SC1 [CEFIXIME] | 0.032 µg/mL (≈ 0.0706 µM)
5 | CO/N=C(\C(=O)N[C@@H]1C(=O)N2C(C(=O)O)=C(CSc3nc(=O)c(O)nn3C)CS[C@H]12)c1csc(N)n1 [CEFTRIAXONE] | 0.032 µg/mL (≈ 0.0577 µM)
6 | CC1(C)S[C@@H]2[C@H](NC(=O)Cc3ccccc3)C(=O)N2[C@H]1C(=O)O [PENICILLIN G] | > 64 µg/mL

Each compound was assayed on Neisseria gonorrhoeae (assay: Antimicrobial activity against […] Neisseria gonorrhoeae NGON 06-041 expressing beta-lactamase TEM-1, MLST type ST-1588 and MAST type ST-4012 by agar dilution method).
Format: functional

Row | Structure (SMILES) | MIC
7 | C=CC1=C(C(=O)O)N2C(=O)[C@@H](NC(=O)/C(=N\OCC(=O)O)c3csc(N)n3)[C@H]2SC1 [CEFIXIME] | 0.25 µg/mL (≈ 0.551 µM)
8 | CO/N=C(\C(=O)N[C@@H]1C(=O)N2C(C(=O)O)=C(CSc3nc(=O)c(O)nn3C)CS[C@H]12)c1csc(N)n1 [CEFTRIAXONE] | 0.032 µg/mL (≈ 0.0577 µM)
9 | CC1(C)S[C@@H]2[C@H](NC(=O)Cc3ccccc3)C(=O)N2[C@H]1C(=O)O [PENICILLIN G] | 32 µg/mL (≈ 95.7 µM)

Each compound was assayed on Neisseria gonorrhoeae (assay: Antimicrobial activity against […] Neisseria gonorrhoeae NGON 00-027 expressing beta-lactamase TEM-1, MLST type ST-1921 and MAST type ST-1817 by agar dilution method).
Format: functional
Procedure, shortened: as §1

Row | Structure (SMILES) | MIC
10 | C=CC1=C(C(=O)O)N2C(=O)[C@@H](NC(=O)/C(=N\OCC(=O)O)c3csc(N)n3)[C@H]2SC1 [CEFIXIME] | 0.008 µg/mL (≈ 0.0176 µM)
11 | CO/N=C(\C(=O)N[C@@H]1C(=O)N2C(C(=O)O)=C(CSc3nc(=O)c(O)nn3C)CS[C@H]12)c1csc(N)n1 [CEFTRIAXONE] | 0.008 µg/mL (≈ 0.0144 µM)
12 | CC1(C)S[C@@H]2[C@H](NC(=O)Cc3ccccc3)C(=O)N2[C@H]1C(=O)O [PENICILLIN G] | > 64 µg/mL

What follows are compounds tested on Neisseria gonorrhoeae (assay: Antimicrobial activity against […] Neisseria gonorrhoeae NGON 00-002 expressing beta-lactamase TEM-1, MLST type ST-1590 and MAST type ST-270 by agar dilution method).
Format: functional
Procedure, shortened: as §1

Row | Structure (SMILES) | MIC
13 | C=CC1=C(C(=O)O)N2C(=O)[C@@H](NC(=O)/C(=N\OCC(=O)O)c3csc(N)n3)[C@H]2SC1 [CEFIXIME] | 0.032 µg/mL (≈ 0.0706 µM)
14 | CO/N=C(\C(=O)N[C@@H]1C(=O)N2C(C(=O)O)=C(CSc3nc(=O)c(O)nn3C)CS[C@H]12)c1csc(N)n1 [CEFTRIAXONE] | 0.016 µg/mL (≈ 0.0289 µM)
15 | CC1(C)S[C@@H]2[C@H](NC(=O)Cc3ccccc3)C(=O)N2[C@H]1C(=O)O [PENICILLIN G] | 16 µg/mL (≈ 47.8 µM)

Each compound was assayed on Neisseria gonorrhoeae (assay: Antimicrobial activity against […] Neisseria gonorrhoeae NGON 08-046 expressing beta-lactamase TEM-1, MLST type ST-1584 and MAST type ST-1478 by agar dilution method).
Format: functional

Row | Structure (SMILES) | MIC
16 | C=CC1=C(C(=O)O)N2C(=O)[C@@H](NC(=O)/C(=N\OCC(=O)O)c3csc(N)n3)[C@H]2SC1 [CEFIXIME] | 0.25 µg/mL (≈ 0.551 µM)
17 | CO/N=C(\C(=O)N[C@@H]1C(=O)N2C(C(=O)O)=C(CSc3nc(=O)c(O)nn3C)CS[C@H]12)c1csc(N)n1 [CEFTRIAXONE] | 0.032 µg/mL (≈ 0.0577 µM)
18 | CC1(C)S[C@@H]2[C@H](NC(=O)Cc3ccccc3)C(=O)N2[C@H]1C(=O)O [PENICILLIN G] | 64 µg/mL (≈ 191 µM)

What follows are compounds tested on Neisseria gonorrhoeae (assay: Antimicrobial activity against […] Neisseria gonorrhoeae NGON 04-025 expressing beta-lactamase TEM-135, MLST type ST-1597 and MAST type ST-1549 by agar dilution method).
Format: functional

Row | Structure (SMILES) | MIC
19 | C=CC1=C(C(=O)O)N2C(=O)[C@@H](NC(=O)/C(=N\OCC(=O)O)c3csc(N)n3)[C@H]2SC1 [CEFIXIME] | 0.004 µg/mL (≈ 0.00882 µM)
20 | CO/N=C(\C(=O)N[C@@H]1C(=O)N2C(C(=O)O)=C(CSc3nc(=O)c(O)nn3C)CS[C@H]12)c1csc(N)n1 [CEFTRIAXONE] | ≤ 0.004 µg/mL
21 | CC1(C)S[C@@H]2[C@H](NC(=O)Cc3ccccc3)C(=O)N2[C@H]1C(=O)O [PENICILLIN G] | > 64 µg/mL

These compounds were tested on Neisseria gonorrhoeae (assay: Antimicrobial activity against […] Neisseria gonorrhoeae NGON 08-041 expressing beta-lactamase TEM-1, MLST type ST-1584 and MAST type ST-1478 by agar dilution method).
Format: functional
Procedure, shortened: as §1

Row | Structure (SMILES) | MIC
22 | C=CC1=C(C(=O)O)N2C(=O)[C@@H](NC(=O)/C(=N\OCC(=O)O)c3csc(N)n3)[C@H]2SC1 [CEFIXIME] | 0.008 µg/mL (≈ 0.0176 µM)
23 | CO/N=C(\C(=O)N[C@@H]1C(=O)N2C(C(=O)O)=C(CSc3nc(=O)c(O)nn3C)CS[C@H]12)c1csc(N)n1 [CEFTRIAXONE] | 0.004 µg/mL (≈ 0.00721 µM)
24 | CC1(C)S[C@@H]2[C@H](NC(=O)Cc3ccccc3)C(=O)N2[C@H]1C(=O)O [PENICILLIN G] | 64 µg/mL (≈ 191 µM)

These compounds were tested on Neisseria gonorrhoeae (assay: Antimicrobial activity against […] Neisseria gonorrhoeae NGON 05-042 expressing beta-lactamase TEM-1, MLST type ST-1588 and MAST type ST-4012 by agar dilution method).
Format: functional

Row | Structure (SMILES) | MIC
25 | C=CC1=C(C(=O)O)N2C(=O)[C@@H](NC(=O)/C(=N\OCC(=O)O)c3csc(N)n3)[C@H]2SC1 [CEFIXIME] | 0.25 µg/mL (≈ 0.551 µM)
26 | CO/N=C(\C(=O)N[C@@H]1C(=O)N2C(C(=O)O)=C(CSc3nc(=O)c(O)nn3C)CS[C@H]12)c1csc(N)n1 [CEFTRIAXONE] | 0.064 µg/mL (≈ 0.115 µM)
27 | CC1(C)S[C@@H]2[C@H](NC(=O)Cc3ccccc3)C(=O)N2[C@H]1C(=O)O [PENICILLIN G] | 64 µg/mL (≈ 191 µM)

These compounds were tested on Neisseria gonorrhoeae (assay: Antimicrobial activity against […] Neisseria gonorrhoeae NGON 08-043 expressing beta-lactamase TEM-1, MLST type ST-7823 and MAST type ST-1288 by agar dilution method).
Format: functional
Procedure, shortened: as §1

Row | Structure (SMILES) | MIC
28 | C=CC1=C(C(=O)O)N2C(=O)[C@@H](NC(=O)/C(=N\OCC(=O)O)c3csc(N)n3)[C@H]2SC1 [CEFIXIME] | 0.064 µg/mL (≈ 0.141 µM)
29 | CO/N=C(\C(=O)N[C@@H]1C(=O)N2C(C(=O)O)=C(CSc3nc(=O)c(O)nn3C)CS[C@H]12)c1csc(N)n1 [CEFTRIAXONE] | 0.064 µg/mL (≈ 0.115 µM)
30 | CC1(C)S[C@@H]2[C@H](NC(=O)Cc3ccccc3)C(=O)N2[C@H]1C(=O)O [PENICILLIN G] | > 64 µg/mL
